Screening results deposited in PubChem by several laboratories.
Jurkat tox 60K = cytotoxicity toward Jurkat cells | Jurkat E6.1 viability, ATP luminescence, 48 h | inhibition, % at 4 µM | hit rate 1.2% among 56,000 | AID 463;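 active = inhibition above the mean inhibition of all tested compounds plus 3 SD, cut at about 28% in these data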
H69AR inhibit = blocks growth of human H69AR lung tumor cells. H69AR lung tumor viability, ATP luminescence, 72 h; stronger effect = lower value. viability, % at 10 µM. hit rate 6% among 85,000;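 active = viability at or below 40%; inactive = viability above 40%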;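 note: multidrug resistant small cell line overexpressing MRP-1 efflux transporter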
HUVEC inhibit = human endothelial cell proliferation inhibition; HUVEC proliferation, CellTiter-Glo luminescence, 72 h; stronger effect = lower value; viability, % at 10 µM (by protocol); hit rate 1.1% among 86,000; AID 648;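 active = viability at or below 30%; inactive = viability above 30%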
Lung fibro prol = blocks proliferation of human lung fibroblasts. AID 719. viability, % at 10 µM. LL 47 human lung fibroblast viability, ATP luminescence; stronger effect = lower value. hit rate 1.1% among 85,000;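 active = viability at or below 50% in the single dose screen; inactive = viability above 50%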;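 note: compound exposure lasted 72 h before the ATP readout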
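test system = LL 47 human lung fibroblasts | amount = 1,150 fibroblasts seeded per well | medium = 15% FBS in IMEM | times = overnight cell rest, 72 h compound treatment at 37 °C | measured by = CellTiter-Glo luminescence measuring cellular ATP | read-out = viability percentage against median untreated-cell control | benchmarks = cell-only wells, no compound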
Hits are given with their value. An excerpt weighted towards active compounds, which were near 6.6% of everything screened.

What do the screens show for `CCOC(=O)N1CCC(NC(=O)c2cnc3n(c2=O)CCS3)CC1`?
Jurkat tox 60K: inactive; H69AR inhibit: inactive; HUVEC inhibit: inactive; Lung fibro prol: inactive

How did COC(=O)CC1Oc2ccc(C)cc2NC1=O (centres undefined) do in these assays?
Jurkat tox 60K: inactive; H69AR inhibit: inactive; HUVEC inhibit: inactive; Lung fibro prol: inactive

How did O=Cc1ccc(O)c(O)c1 do in these assays?
H69AR inhibit: inactive; HUVEC inhibit: inactive; Lung fibro prol: inactive

How did CCC(C)S(=O)(=O)c1snnc1C (centres undefined) do in these assays?
H69AR inhibit: inactive; HUVEC inhibit: inactive; Lung fibro prol: inactive

How did COc1ccc(OC)c(C2C(C#N)=C(N)Oc3cc(N)ccc32)c1 (centres undefined) do in these assays?
Jurkat tox 60K: inactive

How did Cc1cc(NC(=O)c2ccc3c(c2)OCCO3)no1 do in these assays?
Jurkat tox 60K: inactive; H69AR inhibit: 34; HUVEC inhibit: inactive; Lung fibro prol: inactive

What do the screens show for `CN1CC=C2C(C#N)=C(N)C(C#N)(C#N)[C@H](c3ccoc3)[C@H]2C1`?
H69AR inhibit: inactive; HUVEC inhibit: inactive; Lung fibro prol: inactive

What do the screens show for `COC(=O)c1c(NC(=O)CN2CCN(c3ccccc3OC)CC2)c2cc(C)ccc2n1C`?
Jurkat tox 60K: inactive; H69AR inhibit: 29.3; HUVEC inhibit: inactive; Lung fibro prol: inactive

How did Cc1c(NC(=O)Cn2cnc3c(=O)n(C)c(=O)n(C)c32)cccc1-c1nc2ccccc2o1 do in these assays?
Jurkat tox 60K: inactive; H69AR inhibit: inactive; HUVEC inhibit: inactive; Lung fibro prol: inactive

How did CC(=O)O[C@@]12CO[C@@H]1C[C@H](O)[C@@]1(C)C(=O)[C@H](O)C3=C(C)[C@@H](OC(=O)[C@H](O)[C@@H](NC(=O)OC(C)(C)C)c4ccccc4)C[C@](O)([C@@H](OC(=O)c4ccccc4)[C@H]21)C3(C)C do in these assays?
H69AR inhibit: 23; HUVEC inhibit: inactive; Lung fibro prol: inactive

Results for CC(C)n1cc(NC(=O)c2cc(-c3ccccc3)on2)cn1 ?
H69AR inhibit: 21; HUVEC inhibit: inactive; Lung fibro prol: inactive

How did COc1cc(NC(=O)Cn2nc(Cc3cccnc3)c3ccccc3c2=O)cc(OC)c1OC do in these assays?
H69AR inhibit: inactive; HUVEC inhibit: inactive; Lung fibro prol: inactive

Results for CCCCC(c1nnnn1CCOC)N1CCN(c2cccc(OC)c2)CC1 (centres undefined) ?
Jurkat tox 60K: inactive; H69AR inhibit: inactive; HUVEC inhibit: inactive; Lung fibro prol: inactive

What do the screens show for `CSCCOC(=O)c1[nH]c2c(c1C)C(=O)CC(c1ccco1)C2` (centres undefined)?
Jurkat tox 60K: 85; H69AR inhibit: 37; HUVEC inhibit: inactive; Lung fibro prol: inactive

What do the screens show for `O=C(CSc1nc2c(cnn2-c2ccccc2)c(=O)[nH]1)c1ccc(Cl)cc1`?
Jurkat tox 60K: inactive; H69AR inhibit: 36.2; HUVEC inhibit: inactive; Lung fibro prol: inactive

Results for CCN(CC)CCNC(=O)c1cc2c(-c3ccc(Cl)cc3)nn(C)c2s1 ?
Jurkat tox 60K: inactive; H69AR inhibit: 2.5; HUVEC inhibit: 2.8; Lung fibro prol: 21

How did COc1ccc(NC(=O)Cn2cccc2)cc1Cl do in these assays?
Jurkat tox 60K: inactive

How did Clc1ccc(-c2csc(N3CCN(c4ccccc4)CC3)n2)cc1 do in these assays?
H69AR inhibit: 40; HUVEC inhibit: inactive; Lung fibro prol: inactive

Results for FC(F)Oc1ccc(/C=N/c2c(-c3ccc(OC(F)F)cc3)nc3n2CCS3)cc1 ?
H69AR inhibit: inactive; HUVEC inhibit: inactive

What do the screens show for `COc1ccc(CCC(=O)N2CCN(S(=O)(=O)c3ccc4ccccc4c3)CC2)cc1`?
H69AR inhibit: inactive; HUVEC inhibit: inactive; Lung fibro prol: inactive

How did CCn1c(C)c(C(C)=O)c(SC)nc1=S do in these assays?
H69AR inhibit: inactive; HUVEC inhibit: inactive; Lung fibro prol: inactive

What do the screens show for `CC(=O)Nc1ccc(NC(=O)C2CCCN(c3ncccn3)C2)cc1` (centres undefined)?
H69AR inhibit: inactive; HUVEC inhibit: inactive; Lung fibro prol: inactive

Results for CCCN1C(=O)SC(CC(=O)Nc2ccccc2C)C1=O (centres undefined) ?
H69AR inhibit: 30; HUVEC inhibit: inactive; Lung fibro prol: inactive

Results for CCOc1ccccc1NC(=O)C(=O)/C=C(\O)c1cc(OC)ccc1OC ?
H69AR inhibit: 8.4; HUVEC inhibit: inactive; Lung fibro prol: inactive

How did Cc1cccc(N2CCN(S(=O)(=O)c3ccc4c(c3)CCN4C(=O)CCC(=O)O)CC2C)c1 (centres undefined) do in these assays?
H69AR inhibit: inactive; HUVEC inhibit: inactive; Lung fibro prol: inactive

What do the screens show for `CCN(CC(=O)NC(=O)NC1CCCCC1)Cc1nc2ccccc2c(=O)[nH]1`?
H69AR inhibit: inactive; HUVEC inhibit: inactive; Lung fibro prol: inactive

What do the screens show for `COC(=O)c1c(NC(=O)c2ccccc2)sc2c1CC(C)(C)OC2`?
H69AR inhibit: 36; HUVEC inhibit: inactive; Lung fibro prol: inactive

What do the screens show for `O=C1c2ccccc2CC1Sc1nnc(-c2ccncc2)o1` (centres undefined)?
Jurkat tox 60K: inactive; H69AR inhibit: inactive; HUVEC inhibit: inactive; Lung fibro prol: inactive

What do the screens show for `Cc1ccc(N2CC(C(=O)NCC3CCCO3)CC2=O)cc1Cl` (centres undefined)?
Jurkat tox 60K: inactive; H69AR inhibit: inactive; HUVEC inhibit: inactive; Lung fibro prol: inactive

What do the screens show for `Cc1c(CCC(C)C)c(-n2ccnc2C)n2c(nc3ccccc32)c1C#N`?
H69AR inhibit: 23; HUVEC inhibit: inactive; Lung fibro prol: inactive

What do the screens show for `O=C(Nc1ccc2c(c1)OC1(CCCC1)O2)C1CC1`?
Jurkat tox 60K: inactive; H69AR inhibit: inactive; HUVEC inhibit: inactive; Lung fibro prol: inactive

Results for CS(=O)(=O)c1ccc2nc(NC(=O)Cc3ccccc3)sc2c1 ?
Jurkat tox 60K: inactive; H69AR inhibit: inactive; HUVEC inhibit: inactive; Lung fibro prol: inactive

Results for COc1cc(NC(=O)Cn2nnc(-c3ccccc3N)n2)cc(OC)c1 ?
Jurkat tox 60K: inactive; H69AR inhibit: 30; HUVEC inhibit: inactive; Lung fibro prol: inactive

How did COc1cccc2cc(C(C)=O)c(=O)oc12 do in these assays?
Jurkat tox 60K: inactive; H69AR inhibit: inactive; HUVEC inhibit: inactive; Lung fibro prol: inactive

What do the screens show for `Cc1ccc(OCC(=O)Nc2ccc(F)cc2)cc1C`?
H69AR inhibit: inactive; HUVEC inhibit: inactive; Lung fibro prol: inactive

What do the screens show for `CCOc1ccc2nc(NC(=O)CN3CCC(n4nnc5cc(C(F)(F)F)ccc54)CC3)sc2c1`?
H69AR inhibit: 38; HUVEC inhibit: inactive; Lung fibro prol: inactive

Results for CC(SCc1cn2cc(Cl)ccc2n1)C(=O)O (centres undefined) ?
H69AR inhibit: inactive; HUVEC inhibit: inactive; Lung fibro prol: inactive

How did Cc1cc(C)c2nc(C(F)(F)F)c(C#N)c(N)c2c1 do in these assays?
H69AR inhibit: 40; HUVEC inhibit: inactive; Lung fibro prol: inactive

What do the screens show for `COc1ccc(CSc2nnc(Cc3sc(-c4ccccc4)nc3-c3ccccc3)o2)cc1`?
H69AR inhibit: inactive; HUVEC inhibit: inactive; Lung fibro prol: inactive

Results for CCC(c1nnnn1C1CCCCC1)N(Cc1ccco1)Cc1cc2ccc(OC)cc2[nH]c1=O (centres undefined) ?
Jurkat tox 60K: inactive; H69AR inhibit: 15; HUVEC inhibit: inactive; Lung fibro prol: inactive
